# CASP6 VEID inh = human caspase-6 inhibitors, primary screen, biochemical, VEID-R110 fluorescence, single point, set 2; inhibition, % at 12.5 µM; 350,000 compounds, 0.53% hits; purified caspase-6, Z-VEID-R110 cleavage fluorescence; P55212;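 active = mean inhibition across replicates at least about 35%, with every replicate also reaching that limit, limit read from the data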;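 also: 0% = median of neutral control wells and 100% = no fluorescence left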
# NSD2 inh = NSD2 histone methyltransferase inhibitors, primary screen, biochemical, AlphaScreen, single concentration, set 2 | NSD2 peptide methylation, 120 min | inhibition, % at 12.5 µM | 310,000 compounds, 0.54% hits
# DNMT1 block = human DNMT1 methyltransferase inhibitors, primary screen, biochemical, molecular beacon, fluorescence, HinP1I cleavage, uHTS. inhibition (reported as % activation of signal), % at 10 µM. 360,000 compounds, 0.83% hits. DNA (cytosine-5)-methyltransferase 1 (Homo sapiens), P26358
# NS3 helicase inh = inhibitors of HCV NS3 helicase, primary screen, biochemical, Cy5 molecular beacon fluorescence. Hepatitis C virus NS3 helicase. NS3 helicase DNA unwinding. inhibition, % at 10.9 µM. 290,000 compounds, 0.56% hits. AID 1800, 2009;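 active = inhibition above the mean of all tested compounds plus 3 SD, set per campaign, cut at about 35% in these data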;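 also: 0% = DMSO wells and 100% = thioflavine S control wells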
#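 test system = hepatitis C virus NS3 helicase domain fragment enzyme | reagent = annealed dual-labelled DNA beacon duplex, ATP-started | times = 1 h at 25 °C | detection = Cy5 fluorescence, 0 and 60 min reads | read-out basis = percent inhibition from t60/t0 fluorescence ratio | control set = DMSO and thioflavine S | replication = one well per compound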
# NS3 helicase cf = HCV NS3 helicase inhibitors, retest, confirmation, biochemical, Cy5 molecular beacon fluorescence, triplicate; inhibition, % at 10.9 µM; 1,600 compounds, 31% hits; AID 1943, 2009; shares compounds with NS3 helicase inh; NS3 helicase DNA unwinding;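 active = inhibition above the mean of all tested compounds plus 3 SD, cutoff set per campaign, cut at about 36% in these data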
# DNA FID counter = compounds displacing fluorescent DNA intercalator, artefact control for HCV NS3 helicase inhibitor project, biochemical, FID fluorescence, triplicate; shares compounds with NS3 helicase inh; DNA fluorescent intercalator displacement; inhibition, % at 7.9 µM; 1,600 compounds, 4% hits; in the data active = inhibition above about 37%;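 also: 0% = vehicle and 100% = reference compound; higher means more displacement of ethidium bromide from the DNA hairpin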
# DNA FID DR = compounds displacing fluorescent intercalator from DNA, dose response, counter-screen for HCV NS3 helicase inhibitor project, biochemical, fluorescence. shares compounds with NS3 helicase inh. fluorescent intercalator displacement from DNA. IC50, µM. 120 tested, under 10 active. AID 2172, 2009; call rule not given here
# An asterisk follows results filed as active; . = not tested or not shown. In the library only some 1.5% were active in any assay of this set; here they are far more common. Rule as the data show it, unless noted: active = inhibition above about 50%; inactive = the rest.
SMILES,CASP6 VEID inh,NSD2 inh,DNMT1 block,NS3 helicase inh,NS3 helicase cf,DNA FID counter,others
O=C(Nc1cccc2nsnc12)c1ccc(-c2cccc(Cl)c2)o1,.,7,-11,40*,-8,3,
CC(C)(C)c1ccc(/C=N/NC(=S)Nc2cccnc2)cc1,.,.,.,12,.,.,
Cn1c(=S)[nH]c2sc3c(c2c1=O)CCC(C(C)(C)C)C3 (stereo not drawn),4,8,0,43*,8,-13,
CN(C(=O)CSc1nnc(N)s1)C1CCCCC1,-4,-1,-3,37*,-7,8,
C[C@H]1CCCCO[C@@H](CN(C)C(=O)CCC(F)(F)F)[C@@H](C)CN([C@@H](C)CO)C(=O)c2cc(NC(=O)NC3CCCCC3)ccc2O1,1,.,.,.,.,.,
O=C1NC(=Nc2ccccc2)S/C1=C\c1ccccc1,0,-1,13,40*,5,14,
COc1cccc2c1NC(C(=O)O)C1CC=CC21 (stereo not drawn),.,.,98*,58*,93*,-2,
C[C@H]1CN([C@@H](C)CO)C(=O)c2cccc(NC(=O)Nc3cccc4ccccc34)c2O[C@H]1CN(C)CC1CCCCC1,2,.,.,.,.,.,
CC(=O)Nc1ccc(NC(=O)CCc2nc3sc4c(c3c(=O)[nH]2)CCCC4)cc1,0,0,6,.,.,.,
Cc1ccc(S(=O)(=O)N(C)C[C@@H]2Oc3ccc(NC(=O)CCC(F)(F)F)cc3C(=O)N([C@H](C)CO)C[C@@H]2C)cc1,0,.,.,.,.,.,
Cc1ccc(S(=O)(=O)NCCCCCC(=O)NCCc2ccccc2)cc1,-7,3,-2,43*,-11,-28,
O=C(NCCCN1CCOCC1)c1ccc2nc(-c3ccc(F)cc3)c(-c3ccc(F)cc3)nc2c1,.,4,.,.,.,.,
COc1cc2ccc3c(CCN(C)C)cc(OC)c(OC)c3c2cc1OC,-2,13,2,-5,.,.,
COc1ccc(CN(C(=O)Cc2c[nH]c3ccccc23)C(C(=O)NC2CCCCC2)c2ccc(C)o2)cc1 (stereo not drawn),.,-1,-14,65*,11,-22,
C[C@@H]1CCCCO[C@H](CN(C)S(=O)(=O)c2ccccc2)[C@H](C)CN([C@H](C)CO)C(=O)c2cc(NC(=O)C3CCCCC3)ccc2O1,4,.,.,.,.,.,
Cc1cc(C)nc(N/N=C/C2=C(N3CCOCC3)C(=C\c3ccc(Cl)cc3)/CC2)n1,.,3,1,36*,-6,-10,
Cc1cc(NS(=O)(=O)c2ccc(NC(=O)/C=C/c3c(F)cccc3Cl)cc2)nc(C)n1,4,4,0,36*,-22,-6,
CN1C[C@@H]2[C@H](c3ccccc31)[C@H](CO)N2C(=O)Nc1ccccc1Cl,2,.,.,.,.,.,
CCOC(=O)C(=O)NCc1ccc(/C=C2/N=C(C)C(C(=O)OCC)=C2O)o1,5,25,15,24,.,.,
CC(C)CC#Cc1cnc2c(c1)C(=O)N([C@@H](C)CO)C[C@@H](C)[C@@H](CN(C)C(=O)CN1CCOCC1)O2,-2,.,.,.,.,.,
Cn1c(SCC(=O)c2ccc(-c3ccccc3)cc2)nnc1-c1ccco1,.,26,38,68*,5,-27,
COc1ccc(-n2c(Cc3cccn3C)nnc2SCC(=O)Nc2ccc3c(c2)OCO3)cc1,3,.,-1,45*,-15,-28,
Cc1cn(CC2COC(C)(C)O2)c(=O)[nH]c1=O (stereo not drawn),.,-3,0,38*,-2,10,
COc1cc2cc3c(N)c(C(=O)Nc4sc(C)c(C)c4C#N)sc3nc2cc1OC,.,38,-7,37*,50*,-14,DNA FID DR=>79
O=C(CSc1nnc(SCc2ccccc2)s1)N/N=C/c1c[nH]c2ccccc12,5,-1,4,5,.,.,
SMILES,CASP6 VEID inh,NSD2 inh,DNMT1 block,NS3 helicase inh,NS3 helicase cf,DNA FID counter,others
CC(C)(Oc1ccc(-c2ccco2)cc1)C(=O)O,.,.,.,41*,30,3,
O=[N+]([O-])c1ccccc1/C=N\N1CCN(c2ccccc2)CC1,0,12,0,-4,.,.,
C[C@H](CO)N1C[C@H](C)[C@@H](CN(C)C(=O)CCCN(C)C)OCCCC[C@H](C)Oc2ccc(NS(=O)(=O)c3ccccc3)cc2C1=O,-2,.,.,.,.,.,
CO[C@@H](CN(C)C(=O)c1ccccc1F)[C@@H](C)CN([C@H](C)CO)S(=O)(=O)c1ccccc1,2,.,.,.,.,.,
COc1ccccc1-c1cn(CC[C@@H]2CC[C@H](NC(=O)c3ccccc3F)[C@@H](CO)O2)nn1,-2,.,.,.,.,.,
COc1ccc(-n2c(SCC(=O)Nc3ccc(C(=O)O)cc3)nnc2-c2cccs2)cc1,.,5,3,64*,-5,-24,
O=[N+]([O-])c1cc(Cc2ccccc2)cc(C=Nc2ccc(N3CCOCC3)cc2)c1O,.,1,-6,50*,55*,23,DNA FID DR=>79
CC1(C)Cc2c(c(-c3ccco3)nc3sc4c(NCCO)ncnc4c23)CO1,5,-4,1,10,.,.,
O=C1S/C(=C\C=C\c2ccco2)C(=O)N1c1ccc(O)cc1,43*,5,17,129*,-2,11,
COc1ccc(CCNC(=O)COC(=O)/C=C/c2cc(OC)c(OC)c(OC)c2)cc1OC,2,-2,-1,43*,-15,-41,
COc1ccc(/C=N/NC(=S)NCCc2ccccc2)cc1,-2,-2,-8,-24,.,.,
COc1ccc(NC(=O)N(C)C[C@@H]2Oc3c(NS(=O)(=O)c4ccc(C)cc4)cccc3C(=O)N([C@@H](C)CO)C[C@H]2C)cc1,4,.,.,.,.,.,
O=C1c2cccc3cc([N+](=O)[O-])cc(c23)C(=O)N1CCN1CCCC1,2,13,70*,18,.,.,
O=C1NC(=Nc2ccccc2)S/C1=C\C=C\c1ccco1,15,5,93*,44*,3,-2,
CNC[C@H]1Oc2ncc(-c3cccc(F)c3)cc2C(=O)N([C@H](C)CO)C[C@H]1C,-1,.,.,.,.,.,
Cn1cccc1Cc1nnc(SCC(=O)Nc2nc3ccccc3s2)n1CCc1ccccc1,3,.,17,52*,5,-21,
C[C@H](CO)N1C[C@H](C)[C@H](CN(C)C(=O)c2ccccc2)Oc2ncc(C3=CCCCC3)cc2C1=O,1,.,.,.,.,.,

# Assay outcomes as filed in PubChem.
